Screening results from PubChem BioAssay.
SIRT5 inh – SIRT5 desuccinylase inhibitors, primary screen, biochemical, fluorescence imaging, single point, set 5; NAD-dependent protein deacylase sirtuin-5, mitochondrial (Homo sapiens), Q9NXA8; Purified SirT5, succinyl-peptide AMC, trypsin-coupled fluorescence; inhibition, % at 15 µM; 330,000 compounds, 1.1% hits; AID 652115, 2013; in the data active = inhibition above about 15%
PDI inh – inhibitors of human PDI, primary screen, biochemical, turbidity, single point, plate reader. Protein disulfide-isomerase (Homo sapiens), P07237. PDI insulin aggregation turbidity, A650, 90 min. inhibition, % at 10 µM. 350,000 compounds, 0.052% hits. AID 588391, 2011;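 active = mean inhibition across replicates of 30% or more, whatever share of single replicates reach that level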
AF4-AF9 inh – inhibitors of AF4 peptide binding to AF9, primary screen, biochemical, AlphaScreen, biotin-AF4 peptide, FLAG-AF9, single point; Protein AF-9 (Homo sapiens), P42568; inhibition, % at 10 µM; 350,000 compounds, 0.47% hits; AID 651704, 2012;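 active = every replicate reaching a set inhibition limit, whatever the replicate mean, cut at about 25% in these data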;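 also: 0% = plate neutral control median and 100% = total signal loss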
Target sequence (P42568 whole entry, looked up): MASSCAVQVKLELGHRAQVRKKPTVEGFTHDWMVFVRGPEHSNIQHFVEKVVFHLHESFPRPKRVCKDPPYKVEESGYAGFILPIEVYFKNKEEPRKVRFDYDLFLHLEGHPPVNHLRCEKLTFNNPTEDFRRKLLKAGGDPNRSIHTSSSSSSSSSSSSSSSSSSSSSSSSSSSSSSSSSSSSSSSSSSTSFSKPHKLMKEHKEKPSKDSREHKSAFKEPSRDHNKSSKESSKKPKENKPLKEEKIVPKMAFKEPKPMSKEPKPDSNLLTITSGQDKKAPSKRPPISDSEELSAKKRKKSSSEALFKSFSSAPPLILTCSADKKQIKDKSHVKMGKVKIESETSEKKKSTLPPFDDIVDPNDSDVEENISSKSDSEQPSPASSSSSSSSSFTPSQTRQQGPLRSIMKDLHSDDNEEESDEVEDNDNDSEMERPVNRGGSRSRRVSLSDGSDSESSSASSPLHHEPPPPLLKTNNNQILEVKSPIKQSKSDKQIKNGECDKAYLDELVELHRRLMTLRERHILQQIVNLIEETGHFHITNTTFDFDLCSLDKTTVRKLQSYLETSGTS
ERp5 block – inhibitors of ERp5-driven insulin aggregation, primary screen, biochemical, turbidity, absorbance 650 nm, single point | 90 min | 350,000 compounds, 0.05% hits | AID 651711, 2012 | inhibition, % at 9.99 µM;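 active = mean replicate inhibition above about 25%, with every replicate also reaching it, limit read from the data, passing the limit was not always enough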
FN deposition inh – inhibitors of fibronectin matrix deposition, primary screen, AH1F cells, Alexa488-fibronectin fluorescence, plate reader | inhibition, % at 12.6 µM | AH1F fibroblasts, overnight | AID 743247, 2014 | 350,000 compounds, 0.086% hits;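 active = mean inhibition across replicates of 30% or more, regardless of how many single replicates reach that level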;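 also: positive control wells lacked labelled fibronectin entirely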
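Material: AH1F fibroblasts assembling fluorescent fibronectin matrix; amount: 10000 AH1F cells/well; medium: DMEM, 2% serum; reagent: Alexa488-fibronectin, 24 nM final in well; dosing: single compound dose, delivered by pin transfer; incubation: 1 h adhesion, overnight exposure; detection: fluorescence after three HBSS washes, excitation 485 nm, emission 525 nm; measure: fibronectin deposition inhibition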
The depositor's hits bear a star; / = no result shown; ! = a repeat was not active. The list is not random: actives were taken first. Their share in the collection is about 1.3%.

SMILES	SIRT5 inh	PDI inh	AF4-AF9 inh	ERp5 block	FN deposition inh
O=C(N[C@H]1CC[C@H](CCNS(=O)(=O)c2ccc(Cl)cc2)O[C@H]1CO)c1cnccn1	32.5*	/	-1.6	2.3	/
CCOC(=O)C1(CCOC)CCN(Cc2ccc3nonc3c2)CC1	-1.1	4.8	10.6	0.4	-6.5
CCCCn1c(N)c(N(CCOC)C(=O)COC(=O)COc2cccc(C(C)=O)c2)c(=O)[nH]c1=O	0.5	20.0	-0.2	7.8	2.4
CN(C)CC#Cc1ccc([C@H]2[C@H]3CN(C(=O)c4cccnc4)CC(=O)N3[C@H]2CO)cc1	2.5	/	34.6*	1.2	/
CN1CCN(Cc2nc3ccccc3c(=O)n2Cc2nc(-c3ccc4ccccc4c3)cs2)CC1	1.0	43.8*!	1.0	12.9	-1.3
CCN(CC)CCNC(=S)Nc1ccc2nc(N3CCCC3)cc(C)c2c1	-2.2	-0.4	9.1	-5.3	-4.5
Cc1nc(C(Cl)(Cl)Cl)nc2[nH]ccc(=O)c12	-2.7	-7.0	0.6	0.5	-2.5
CC(C)Cc1oc(C(=O)O)cc1CN1CCOCC1	-5.5	1.7	0.7	-1.2	3.3
COc1ccc(NS(=O)(=O)c2cc(NC(=O)CCNC(=O)c3ccco3)ccc2OC)cc1	-3.7	6.4	25.5*	0.9	5.6
C[C@H]1CN([C@@H](C)CO)C(=O)c2cccc(NC(=O)NC3CCCCC3)c2O[C@@H]1CN(C)Cc1ccc(C(=O)O)cc1	24.7*	/	-8.4	-1.6	/
O=C(Nc1ccc(Cl)cn1)c1cccc(S(=O)(=O)N2CCCCC2)c1	0.7	0.8	-1.3	0.3	-4.2
CN(CC(=O)Nc1ccc(S(N)(=O)=O)cc1)Cc1ccccc1F	20.8*	6.6	-0.2	-3.2	-0.8
O=C(C[C@H]1CC[C@@H]2[C@H](COC[C@H](O)CN2Cc2ccc(Oc3ccccc3)cc2)O1)N1CCc2ccccc2C1	18.3*	/	3.7	-1.7	/
COc1cccc(CNC(=O)C[C@H]2CC[C@@H]3[C@@H](COc4ccc(NC(=O)c5cccs5)cc4C(=O)N3C)O2)c1	24.6*	/	-1.3	3.2	-2.6
O=C(O)Cc1c[nH]c2ccccc12	/	/	-3.2	-3.8	/
O=C(Nc1ccc(N2CCOCC2)cc1)c1cnccn1	2.3	6.3	-38.8	0.9	-4.0
O=c1ccn(Cc2ccccc2)c2ccccc12	36.2*	-7.2	0.4	7.1	-5.3
Oc1ccc(C2=Nn3c(nnc3-c3ccco3)SC2)cc1O	/	17.7	/	/	/
Cc1ccc2cc3c(NC(=O)C(C)C)nn(C)c3nc2c1	/	10.1	/	/	/
Cc1cccc(-c2ccc3[nH]c4c(c3c2)CCN2C[C@H]3[C@H](C)ON(C)[C@H]3C[C@@H]42)c1	-2.4	2.1	39.2*	10.1	/
Cc1ccc2c(c1)[C@H]1[C@H](CO2)[C@H](c2ccccc2)[C@]2(C)C(=O)Nc3ccc(Cl)cc3C(=O)N12	16.3*	-3.8	3.6	1.9	5.9
CN(C)CCNC(=O)c1coc(=O)c(Br)c1	/	0.0	/	/	/
Cc1ccc2c(c1)c1c3n2CCN(C(=O)CCl)C3CCC1 (stereo unspecified)	-6.2	58.7*	11.3	2.6	2.8
O=C(NCc1ccncc1)c1ccc(Cl)c(S(=O)(=O)N2CCCCC2)c1	17.8*	0.1	-1.0	-6.1	-0.3
O=[N+]([O-])c1c(Nc2cccc(O)c2)cc(Cl)c2nonc12	4.8	23.2	4.6	2.0	35.0*
COCCCNc1nc2c(c(=O)[nH]c(=O)n2C)n1CC(O)COc1cccc(C)c1 (stereo unspecified)	/	-14.4	/	/	/
O=C(NCCCc1ccccc1)c1cc(COc2ccc(F)cc2Cl)on1	-2.0	3.0	-2.9	3.9	3.9
CC(=O)N[C@H]1CC[C@H](CCNC(=O)C2CCCCC2)O[C@H]1CO	0.3	/	-9.7	3.2	/
